Most compounds without a hit are left out; they make up all but 3% or so of the library.
TRPC4 agonist: TRPC4 (mouse) channel activation; Q9QUQ5; HEK293 TRPC4beta/mu-opioid, Fluo4 calcium fluorescence; hits give high values; B-score at 10 µM; 0.49% of 310,000 active; AID 2237;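 active = B-score above 5 SD of library B-scores, and initial fluorescence ratio not above library mean plus 5 SD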;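 also: positive B-score marks a calcium rise read as TRPC4 activation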
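System – HEK293 cells stably co-expressing mouse TRPC4beta and mu-opioid receptor · Signal – Fluo4 calcium-sensitive dye fluorescence, kinetic, 1 Hz baseline · Benchmarks – buffer (low) and maximal DAMGO (high) · Read-out – B score of integrated fluorescence ratio per well · Incubation – dye loading 45 min room temperature, 110 s kinetic read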
TRPC6 activator: activates the mouse TRPC6 cation channel; HEK293-TRPC6 membrane potential dye fluorescence; hits give high values; B-score at 10 µM; 0.13% of 310,000 active; AID 2550;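 active = B-score of the integrated fluorescence ratio above library mean plus 3 SD, and starting fluorescence ratio within library mean plus 5 SD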;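 also: higher score means more depolarization so channel activation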
TRPC6 inh: blocks the mouse TRPC6 cation channel | B-score at 10 µM | HEK293-TRPC6, membrane potential dye, ACh-evoked depolarization; hits give low values | 1.1% of 310,000 active | Q61143 | AID 2553;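 active = B-score under library mean minus 3 SD, initial fluorescence not abnormally high, positive integrated signal ratio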;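 also: B-score derived from integrated fluorescence ratio over the kinetic read; more negative B-score means stronger inhibition of depolarization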
TRPC4 inh: TRPC4 (mouse) channel inhibition | 0.39% of 300,000 active | Q9QUQ5 | HEK293 TRPC4beta/mu-opioid, DAMGO-evoked Fluo4 calcium flux; hits give low values | B-score at 10 µM;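 active = B-score over 3 SD under the library average, no early fluorescence shift, positive overall ratio signal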
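Signal: kinetic Fluo4 fluorescence imaging of calcium influx. Material: stable TRPC4beta/mu-opioid receptor HEK293 cells. Probe or stimulus: DAMGO in two steps, submaximal then maximal.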
TRPC4 potent: allosterically enhances the mouse TRPC4 cation channel; 0.42% of 310,000 active; B-score at 10 µM; HEK293 TRPC4beta/mu-opioid, DAMGO EC20, Fluo-4 Ca2+ flux; hits give high values;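 active = B-score of calcium response area above 5 SD of library B-scores, with initial fluorescence ratio within 5 SD of library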
Kir21 block: Kir2.1 (mouse) channel inhibition. HEK293-Kir2.1, FluxOR thallium flux fluorescence; hits give low values. B-score at 10 µM. 0.85% of 310,000 active;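 active = fluorescence ratio B-score at or below minus 3 SD of library scores, with starting-brightness B-score within 2 SD, cut at about -4.2 in these data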;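 also: channel flux triggered by added potassium and thallium sulfate stimulus; B-score of peak minus minimum fluorescence over baseline after thallium stimulus; more negative B-score means stronger Kir2.1 block with less thallium influx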
Target sequence (P35561 whole entry, looked up): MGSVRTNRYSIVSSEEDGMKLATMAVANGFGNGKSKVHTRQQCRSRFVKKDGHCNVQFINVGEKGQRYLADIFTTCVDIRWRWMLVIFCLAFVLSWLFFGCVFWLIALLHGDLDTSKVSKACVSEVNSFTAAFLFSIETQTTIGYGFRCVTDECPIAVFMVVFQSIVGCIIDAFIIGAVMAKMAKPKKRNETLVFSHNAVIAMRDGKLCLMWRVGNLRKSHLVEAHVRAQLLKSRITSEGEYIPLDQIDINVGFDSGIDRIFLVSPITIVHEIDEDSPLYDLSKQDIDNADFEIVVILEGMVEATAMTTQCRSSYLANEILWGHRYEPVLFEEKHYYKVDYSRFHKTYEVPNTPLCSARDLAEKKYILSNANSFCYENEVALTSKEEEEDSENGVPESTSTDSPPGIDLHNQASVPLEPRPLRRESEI
TRPC4 sel inh 2: second selectivity test of TRPC6 inhibitors: effect on mouse TRPC4 | shares compounds with TRPC6 inh | HEK293 TRPC4/MOR, membrane potential dye fluorescence; channel activated by saturating DAMGO dose | inhibition, % at 10 µM | 42% of 920 active | AID 2776;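 active = compounds whose fluorescence signal differed from control wells by over 3 SD, either direction, in both duplicate plates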
TRPC4 spec: tests whether TRPC6 inhibitors also affect mouse TRPC4. activity change, negative = inhibition, % at 10 µM. shares compounds with TRPC6 inh. 61% of 920 active. HEK293 TRPC4/mu-opioid, membrane potential fluorescence;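 active = rise or fall in signal beyond 3 SD of buffer-only wells in both replicate plates, either sign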;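 also: integrated kinetic ratio of fluorescence range over baseline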
HEK293 MPD ctr 2-1: parental HEK293 nonspecific activity of TRPC6 inhibitors, second screen; parental HEK293 membrane potential dye fluorescence; maximal acetylcholine challenge after compound addition; AID 2779; shares compounds with TRPC6 inh; signal change vs control, % at 10 µM; 31% of 920 active;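 active = membrane potential signal moving either way by over 3 SD of the maximum-effect control, in both duplicate plates, meaning non-specific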
HEK293 MPD ctr-1: checks TRPC6 inhibitor effects in parental HEK293 cells; shares compounds with TRPC6 inh; parental HEK293 membrane potential dye fluorescence; membrane potential signal change, % at 10 µM; 60% of 920 active; AID 2780;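 active = membrane potential signal shifting up or down by more than 3 SD of buffer-only wells, on both duplicate plates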
HEK293 MPD ctr-2: parental HEK293 nonspecific activity of TRPC6 modulators. AID 488924. membrane potential dye fluorescence. membrane potential signal change, % at 10 µM. shares compounds with TRPC6 inh. 51% of 2,400 active;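 active = membrane potential signal moves up or down beyond 5 SD from buffer-only wells, on both duplicate plates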
HEK293 MPD ctr 2-2: second counter-screen for TRPC6 modulators: effect in parental HEK293 cells. shares compounds with TRPC6 inh. inhibition, % at 10 µM. 14% of 2,400 active. membrane potential dye fluorescence; after compound, maximal acetylcholine stimulation. AID 488926;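 active = membrane potential signal drops by more than 5 SD from the mean control signal, in both duplicate plates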
TRPC4 ctr mod: selectivity of TRPC6 modulators against mouse TRPC4; shares compounds with TRPC6 inh; percent change from control (negative = decrease, positive = increase), % at 10 µM; HEK293 TRPC4/mu-opioid, membrane potential fluorescence; 69% of 2,400 active;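 active = membrane potential signal moved up or down beyond 5 SD of buffer control wells, in both duplicate plates, actives on both sides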
TRPC4 ctr inh 2: second selectivity test of TRPC6 modulators against mouse TRPC4; shares compounds with TRPC6 inh; inhibition, % at 10 µM; AID 488928; HEK293 TRPC4/mu-opioid, membrane potential dye fluorescence; stimulated with maximal-effect DAMGO; 55% of 2,400 active;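 active = drop in membrane potential signal beyond 5 SD of the control wells in both duplicate plates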;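 also: TRPC4 counter screen for TRPC6 hits run under conditions tuned for TRPC6 not TRPC4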
TRPC6 inh conf: confirmation of mouse TRPC6 inhibitors; 43% of 3,300 active; inhibition, % at 10 µM; shares compounds with TRPC6 inh; AID 488960; HEK293-TRPC6, membrane potential dye, ACh-evoked depolarization;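 active = fluorescence ratio falls more than 5 SD below the full-stimulation control mean, in both duplicate runs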;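 also: integrated fluorescence ratio of peak minus minimum over baseline after agonist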
TRPC6 act confirm: mouse TRPC6 activator confirmation; AID 488961; activation, % at 10 µM; HEK293-TRPC6 membrane potential dye fluorescence, FDSS; shares compounds with TRPC6 inh; 11% of 2,800 active;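 active = ratio signal rise beyond 5 SD above unstimulated control wells' mean, seen in both duplicate runs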
Hits are given with their value; . = inactive; / = not tested or not shown.

SMILES	TRPC4 agonist	TRPC6 activator	TRPC6 inh	TRPC4 inh	TRPC4 potent	Kir21 block	TRPC4 sel inh 2	TRPC4 spec	HEK293 MPD ctr 2-1	HEK293 MPD ctr-1	TRPC6 inh conf	TRPC6 act confirm	others
CC[C@H](C)[C@H](NC(=O)c1ccccc1)C(=O)Nc1ccc(S(=O)(=O)Nc2cc(C)nc(C)n2)cc1	.	.	.	.	.	.	/	/	/	/	/	/
COc1ccc([N+](=O)[O-])cc1N(CC(=O)N1CCN(Cc2ccccc2)CC1)S(C)(=O)=O	.	.	.	.	.	.	/	/	/	/	/	/
CCN(C1CCCCC1)S(=O)(=O)c1ccc(S(=O)(=O)N2CCN(CCC#N)CC2)cc1	.	.	-5.5	.	.	.	/	/	/	/	38%	.	HEK293 MPD ctr-2=.;HEK293 MPD ctr 2-2=.;TRPC4 ctr mod=10%;TRPC4 ctr inh 2=.
CC(=O)N1CCN(c2ccc(C(N)=O)cc2[N+](=O)[O-])CC1	.	.	.	.	.	.	/	/	/	/	/	/
CCN(CC)CCCNc1nc(-n2nc(C)cc2C)nc2sc3c(c12)CC(C)(C)OC3	.	.	-10.3	.	.	.	.	-10.6%	.	-204.5%	56.8%	.
COc1ccc(CCN(C)C(=O)c2cc(S(=O)(=O)N3CCCCCC3)ccc2OC)cc1OC	.	.	.	.	.	.	/	/	/	/	/	/
Cc1c(Cl)cccc1NC(=O)Nc1c(C)n(C)n(-c2ccccc2)c1=O	.	.	.	.	.	.	/	/	/	/	/	/
CCN1CCN(c2cc(C)c3cc(NC(=O)c4cnccn4)ccc3n2)CC1	.	.	-5.9	.	.	.	/	/	/	/	.	.	HEK293 MPD ctr-2=.;HEK293 MPD ctr 2-2=69%;TRPC4 ctr mod=11%;TRPC4 ctr inh 2=29%
CN(C)CCCNc1cc(-c2ccccc2)nc2cc(-c3cccc(F)c3)nn12	.	.	-5.1	.	.	.	/	/	/	/	46%	.	HEK293 MPD ctr-2=.;HEK293 MPD ctr 2-2=.;TRPC4 ctr mod=-11%;TRPC4 ctr inh 2=50%
CC(=Nc1ccccc1)c1sc2ccccc2c1O	.	12.7	.	.	.	.	/	/	/	/	.	115.5%	HEK293 MPD ctr-2=395.0%;HEK293 MPD ctr 2-2=.;TRPC4 ctr mod=56.0%;TRPC4 ctr inh 2=.
C/C(=N\NC(=S)NCCc1ccccc1)c1ccc(C)cc1	.	.	-5.3	.	.	.	/	/	/	/	.	.	HEK293 MPD ctr-2=187.0%;HEK293 MPD ctr 2-2=.;TRPC4 ctr mod=-15.0%;TRPC4 ctr inh 2=.
CN1CCC=C(C(=O)N2c3ccccc3Sc3ccc(Cl)cc32)C1	.	.	-5.4	.	.	.	/	/	/	/	41%	/	HEK293 MPD ctr-2=118%;HEK293 MPD ctr 2-2=.;TRPC4 ctr mod=16%;TRPC4 ctr inh 2=38%
CCc1cccc(NS(=O)(=O)c2c(C)nc3scc(C)n3c2=O)c1	.	.	.	.	.	.	/	/	/	/	/	/
Cc1ccc(CNC(=O)c2cc3c(=O)n4ccccc4nc3n(CC3CCCO3)c2=N)cc1 (stereo not drawn)	.	.	-6.2	.	11	.	/	/	/	/	64%	.	HEK293 MPD ctr-2=.;HEK293 MPD ctr 2-2=.;TRPC4 ctr mod=-36%;TRPC4 ctr inh 2=52%
Cc1ccc(CNC(=O)C2CCC(=O)N(CCc3cccc(F)c3)C2)cc1 (stereo not drawn)	.	.	.	.	.	.	/	/	/	/	/	/
COc1ccc(CCNc2c3ccccc3nc3ccccc23)cc1OC	.	.	-6.8	.	.	.	68%	-24%	.	-412%	.	.
O=C(NCCSCc1ccc(Cl)cc1)c1cccs1	.	.	.	.	.	.	/	/	/	/	/	/
Cc1cccc(-c2cc3nc(C)cc(C)n3n2)c1	.	.	.	.	.	.	/	/	/	/	/	/
O=C(CSc1ncccn1)N1CCN(C(c2ccccc2)c2ccccc2)CC1	.	.	-7.9	.	.	.	.	1.9%	.	1.4%	76%	/
Cc1ccc(OCC(O)Cn2c(=N)n(Cc3ccccc3)c3ccccc32)cc1 (stereo not drawn)	.	.	-8.1	.	.	-6	40%	11%	258%	8.5%	.	.
Cc1cc(/C=C2/SC(=O)N(CC(=O)N3CCOCC3)C2=O)c(C)n1-c1ccccc1F	.	.	.	.	.	.	/	/	/	/	/	/
O=C1c2cccc3cccc(c23)C(=O)N1CCCN1CCN(c2ccc(F)cc2)CC1	.	.	-7.1	.	.	.	/	/	/	/	.	.	HEK293 MPD ctr-2=.;HEK293 MPD ctr 2-2=.;TRPC4 ctr mod=-12%;TRPC4 ctr inh 2=66%
COCc1cc(C)nc(SCC[N+](C)(C)CC(=O)Nc2cccc(C)c2)c1C#N	.	.	-7	.	.	.	.	-13%	.	-170%	.	.
COc1ccccc1C(=O)NCC(=O)N/N=C(\C)Cc1ccccc1	.	.	.	.	.	.	/	/	/	/	/	/
C/C=C/c1ccc(OCCOc2cc(C=O)ccc2OC)c(OC)c1	.	.	.	.	.	.	/	/	/	/	/	/
SMILES	TRPC4 agonist	TRPC6 activator	TRPC6 inh	TRPC4 inh	TRPC4 potent	Kir21 block	TRPC4 sel inh 2	TRPC4 spec	HEK293 MPD ctr 2-1	HEK293 MPD ctr-1	TRPC6 inh conf	TRPC6 act confirm	others
Cc1ccc(-n2ncc(C(=O)Nc3cc(Cl)cc(Cl)c3)c2C2CCNCC2)cc1C	.	.	-6.87	.	.	-7.3	63.5%	-12.1%	.	.	.	.
C[C@@H]1CC2OC(=O)[C@@]3(C)C(=O)CC[C@@](C)(C23)[C@@]1(O)CCc1ccoc1 (stereo partly drawn)	.	.	.	.	.	.	/	/	/	/	/	/
NC(=O)CCn1c(C(=O)c2cc(Cl)c(N)c(Cl)c2)c2ccccc2[n+]1[O-]	.	.	.	.	.	.	/	/	/	/	/	/
CN(C)CC/C=C1\c2ccc(F)cc2Sc2cc(F)c(Cl)cc21	.	.	.	.	.	.	/	/	/	/	/	/
COc1ccc(-c2cc(=Nc3ccc(C)cc3)c3ccccc3o2)cc1	.	.	-8.8	.	.	-6.1	.	-12%	.	.	.	.
Cc1ccc(S(=O)(=O)N2CCN(C(=O)c3cccc(-n4cccc4)c3)CC2)cc1	.	13.7	-13.4	.	.	.	/	/	/	/	.	.	HEK293 MPD ctr-2=.;HEK293 MPD ctr 2-2=.;TRPC4 ctr mod=.;TRPC4 ctr inh 2=.
CCOc1ccccc1N(C)S(=O)(=O)c1ccc2c(c1)N(C(C)=O)CCO2	.	.	.	.	.	.	/	/	/	/	/	/

Screening results deposited in PubChem by Johns Hopkins Ion Channel Center.
